Experimental data published in PubChem BioAssay AID504351 (Broad Institute, 2011).
Results filed as inconclusive are left out. Activity calls are given as the source filed them.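 How the source made its calls: active means every replicate test active, meaning falling signal with half-maximal potency at most ten times the top valid dose; inconclusive means replicate test calls disagree with each other; inactive means every replicate test inactive, including signal rising instead.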

Legend:
[1] = secreted streptokinase activity reduction in group A streptococci – OD405 absorbance, dry powder, set 3, dose response (AID 504351); conditions: S. pyogenes UMAA2166, streptokinase activity in supernatant, OD405, 6 h; at 50 µM (top of the series)
Summary of the method: (§1)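 Timing: 6 h compound exposure of cultures at 37 °C. Assay system: group A Streptococcus cultures. Dosing: multi-point serial dilution series of compounds.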

[2] = target: S. pyogenes UMAA2166, streptokinase activity in supernatant, OD405, 6 h; assay: as above
Summary of the method: as §1

Structure (SMILES)	activity change, negative = inhibition [1]	AC50 [2]
CCCOc1ccc(-c2nc(Oc3ccc(F)cc3)c3ccccc3n2)cc1	inactive	–
CCCOc1ccc(-c2nc(OC)c3ccccc3n2)cc1	inactive	–
CCCOc1ccc(-c2nc(OCCCOC)c3ccccc3n2)cc1	inactive	–
Cc1ccc(C(=O)n2ncc3ccccc32)cc1	inactive	–
COc1ccc(C(=O)n2c3ccccc3c3ccccc32)cc1	inactive	–
Cc1ccc(NC(=O)n2c3ccccc3c3ccccc32)cc1	inactive	–
COc1nc(-c2cccc(F)c2)nc2ccccc12	inactive	–
COc1ccc(Sc2ccc(NC(=O)c3ccccc3C#N)cc2C#N)cc1	inactive	–
COc1cccc(-c2nc3ccccc3c(=O)[nH]2)c1	inactive	–
COc1ccc(Sc2ccc(NC(=O)c3ccc(OC)cc3)cc2C#N)cc1	inactive	–
COc1ccc2c(c1)c1cc(OC)ccc1n2C(=O)c1ccc(C)cc1	inactive	–
O=c1[nH]c(-c2cccc(F)c2)nc2ccccc12	inactive	–
COc1ccc(Sc2ccc(N(C(=O)c3ccccc3Cl)C(=O)c3ccccc3Cl)cc2C#N)cc1	inactive	–
COc1nc(-c2ccc(Cl)cc2)nc2ccccc12	inactive	–
COc1ccc(Sc2ccc(NC(=O)c3ccccc3Cl)cc2C#N)cc1	inactive	–
COc1ccc(Sc2ccc(NC(=O)c3ccccc3Cl)cc2)cc1	inactive	–
CCCOc1ccc(-c2nc(OC(C)C)c3ccccc3n2)cc1	–	37.5 µM
COc1ccc(Sc2ccc(NCc3ccccc3Cl)cc2C#N)cc1	inactive	–
O=C(c1cscn1)n1c2ccccc2c2ccccc21	inactive	–
O=C(Nc1ccc(Sc2ccccc2)cc1)c1ccccc1Cl	–	44.4 µM

Structure (SMILES)	activity change, negative = inhibition [1]	AC50 [2]
O=C(c1ccc(N2CCOCC2)cc1)n1c2ccccc2c2ccccc21	inactive	–
COc1ccc(S(=O)(=O)c2ccc(NC(=O)c3ccccc3Cl)cc2C#N)cc1	inactive	–
CC(C)Oc1ccc(-c2nc3ccccc3c(=O)[nH]2)cc1	inactive	–
COc1ccc(Sc2ccc(N)cc2C#N)cc1	inactive	–
CCCOc1ccc(-c2nc(N(C)C)c3ccccc3n2)cc1	inactive	–
COc1ccc(Sc2ccc(NC(=O)c3ccccc3OC)cc2C#N)cc1	inactive	–
Cc1ccc(C(=O)n2c3ccccc3c3ccccc32)cn1	inactive	–
O=c1[nH]c(-c2ccc(Cl)cc2)nc2ccccc12	inactive	–
COc1ccc(Sc2ccc(NC(=O)c3ccc(C)cc3)cc2C#N)cc1	inactive	–
CCCOc1ccc(-c2nc3ccccc3c(=O)[nH]2)cc1	inactive	–
COc1cccc(-c2nc(OC)c3ccccc3n2)c1	inactive	–
COc1nc(-c2cccc(Cl)c2)nc2ccccc12	inactive	–
CCCOc1ccc(-c2nc(Oc3ccc(C)cc3)c3ccccc3n2)cc1	inactive	–
O=c1[nH]c(-c2cccc(Cl)c2)nc2ccccc12	inactive	–
Cc1ccc(C(=O)n2c3ccccc3c3cccnc32)cc1	inactive	–
COc1ccccc1C(=O)n1c2ccccc2c2ccccc21	inactive	–
CS(=O)(=O)c1ccc(NC(=O)c2ccccc2Cl)cc1	inactive	–
CCCOc1ccc(-c2nc(NC)c3ccccc3n2)cc1	–	31.6 µM
Cc1ccc(C(=O)n2c3ccccc3c3ccncc32)cc1	–	40.9 µM
